# Rows were chosen to be rich in hits. Some 0.84% of all compounds tested hit in one or more screens of this group.
# SKN-1 inh: inhibitors of C. elegans SKN-1. inhibition, % at 21.8 µM. 0.49% of 360,000 active. AID 624304. C. elegans VP596 Pgst-4::GFP/RFP ratio, acrylamide-induced, 24 h;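 active means interference check ratio from 0.5 to 1.5 plus GFP to RFP signal ratio inhibition reaching or exceeding a fixed threshold, cut at about 30% in these data, passing the limit was not always enough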
# DDE Tn6 FP inh: disrupts Tn6 cyclic peptide binding to fibrin D-Dimer-E complex | Fibrin DD(E) TRITC-Tn6 fluorescence polarization displacement | inhibition, % at 8.3 µM | 0.21% of 370,000 active | AID 720509;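 active means inhibition above a per-campaign cutoff: mean of compounds within control limits plus 3 SD, cut at about 15% in these data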;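 further: 0% = median of all compound wells on the plate and 100% = blocking peptide control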
# Target sequence (P02675 whole entry, looked up): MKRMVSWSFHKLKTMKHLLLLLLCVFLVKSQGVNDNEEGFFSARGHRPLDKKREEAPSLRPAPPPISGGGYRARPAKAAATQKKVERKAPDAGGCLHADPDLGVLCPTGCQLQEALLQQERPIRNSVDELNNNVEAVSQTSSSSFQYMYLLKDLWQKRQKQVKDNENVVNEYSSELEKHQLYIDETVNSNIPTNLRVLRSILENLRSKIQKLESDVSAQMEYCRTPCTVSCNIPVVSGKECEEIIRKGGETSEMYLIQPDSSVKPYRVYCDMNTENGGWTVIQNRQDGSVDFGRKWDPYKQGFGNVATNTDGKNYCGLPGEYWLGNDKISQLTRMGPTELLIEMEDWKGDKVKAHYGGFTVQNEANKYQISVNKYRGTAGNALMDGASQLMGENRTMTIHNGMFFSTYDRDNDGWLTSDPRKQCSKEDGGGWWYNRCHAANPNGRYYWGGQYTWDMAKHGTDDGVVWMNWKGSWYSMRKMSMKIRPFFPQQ
# DDE Tn7 FP inh: inhibitors of Tn7 peptide binding to human fibrin DD(E). P02675. FP displacement of FITC-Tn7 peptide from fibrin DD(E); 0% = median of compound wells per plate. inhibition, % at 8.3 µM. 0.13% of 370,000 active;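 active means inhibition above the mean of compounds falling within the control limits plus 3 SD of them, cut at about 14% in these data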;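 further: 0% = plate median of compound wells and 100% = 10 µM Aha-Tn7 peptide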
#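 system = human fibrin DD(E) protein | quantity = DD(E) 2 µM final | medium = Tris/NaCl/CaCl2 buffer, pH 7.8 | also added = labelled Tn7 tracer, 0.1 µM | compound dosing = single point at 8.3 µM | timing = compound with protein 10 min, then 3 h after probe, room temperature | signal = FP measurement | benchmarks = Aha-Tn7 high control | repeats = one replicate per compound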
# MT1-MMP act inh: MT1-MMP (human) activation inhibition; 0.061% of 360,000 active; HT1080 RFP-PRO-GFP cells, GFP/RFP ratio fluorescence, overnight; percent of plate control window, DMSO zero; GFP/RFP ratio change, % at 20 µM; P50281;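 active means GFP/RFP ratio change of at least 30% with cell ATP level not reduced by more than half and red fluorescence within 50% of control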
#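 Assay system – RFP-PRO-GFP reporter HT1080 cells · Compound dosing – single dose of 20 µM compound, 1% DMSO final · Incubation – overnight compound exposure at 37 °C · Measure – GFP/RFP fluorescence ratio · Benchmarks – DMSO wells and RFP-L50D-GFP cells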
# * hit, by the source's call; x = not tested or not shown; ! = a repeat was not active.
SMILES,SKN-1 inh,DDE Tn6 FP inh,DDE Tn7 FP inh,MT1-MMP act inh
CC(C)C[C@H]1CN([C@@H](CC(C)C)CN2CCC[C@@H]2CN2C(=S)NC[C@@H]2Cc2ccc(O)cc2)C(=S)N1CC1CCCCC1,4,-7,-5,1
Cc1c(C(=O)c2ccccc2)c(=O)n(C)c(=O)n1C,9,1,4,6
COCC(C)n1c(SCC(=O)Nc2sccc2C(N)=O)nc2ccccc2c1=O (stereo not given),-1,9,7,1
O=C(C=Cc1ccccc1)c1cc(Br)ccc1O,43*,1,-4,4
CCN1C(=NCCc2ccccn2)N[C@@H](c2cccc(F)c2)C(C(=O)OC)=C1C,8,-5,-7,1
CCCN1CCCCC(NC(=O)c2ccc(-c3ccccc3)cc2)C1=O (stereo not given),x,-8,8,x
Cc1cccc2c1-c1sc(C(=O)Nc3ccccc3N3CCN(C)CC3)cc1CO2,13,-6,-2,-3
CC1(Cc2cccc(C(F)(F)F)c2)C(=O)Nc2ccc(-c3ccc(F)c(Cl)c3)cc21 (stereo not given),40*,0,0,-10
Cc1ccc(N=C2NC(=O)/C(=C\c3ccc(C)s3)S2)cc1,38*,7,9,-11
c1ccc(CSc2ncnc3sccc23)cc1,43*,3,0,-6
OC(c1ccccc1)(c1nc(-c2ccc3c(c2)OCO3)cs1)C(F)(F)F (stereo not given),-4,-8,-8,0
c1ccc2sc(NC3=NCN(C4CCCCC4)CN3)nc2c1,3,x,x,0
CC(=O)Nc1sc2c(c1-c1cc3ccccc3o1)CCNC2,x,11,-7,x
COC(=O)c1cccc(NC(=S)N2CCCCC2)c1,0,0,-9,0
CCNc1c(C(=O)O)ccc2c1C(=O)c1ccccc1C2=O,14,-1,1,16
C=CC[C@@H](CC(=O)OC(C)(C)C)C(=O)OC[C@H]1CCCN1C(=O)[C@@H](CC=C)CC(=O)N(CCO)Cc1ccccc1,-3,0,8,5
CN(C)c1ccc(C=C2SC(=S)NC2=O)cc1,40*,3,-11,-70
CN(C)S(=O)(=O)n1cc(/C=C(\NC(=O)c2ccccc2Cl)C(=O)N2CCCC2)c2ccccc21,6,3,4,-3
Cc1cc2cc(CNC(=O)NC3CCCCC3)ccc2n1C,14,-1,-4,25
CCOC(=O)N1CCN(c2ncnc3c2cnn3-c2ccc(OC)cc2)CC1,48*,-4,1,7
COc1cc(Cn2cc([C@]34C[C@H]5C(=O)N(C)CC(=O)N5[C@H]3N(S(=O)(=O)c3ccccc3)c3ccccc34)c3ccccc32)cc(OC)c1,x,-2,5,x
CN1/C(=C\C(=O)CSc2nnc(NCc3ccccc3)s2)C(C)(C)c2ccccc21,45*,-1,0,7
O=C(CSc1ccc(Cl)cc1)N1CCN(c2ncc(C(F)(F)F)cc2Cl)CC1,56*,-1,-1,5
CC(C)CN1C(=O)C[C@]2(C(=O)N(C)c3ccc(NS(=O)(=O)C4CCCCC4)cc32)C1c1ccccc1 (stereo not given in full),x,0,-7,x
O=C(CN1CCN(C/C=C/c2ccccc2)CC1)NCc1ccccc1,-12,-4,-5,4
SMILES,SKN-1 inh,DDE Tn6 FP inh,DDE Tn7 FP inh,MT1-MMP act inh
O=C(Nc1ccc(Cl)cc1)NC1CCCCNC1=O (stereo not given),36*,7,5,1
O=C(Cn1ccc(C(F)(F)F)n1)N/N=C/c1cccs1,3,8,3,5
O=C(Nc1nc(-c2ccccc2)cs1)c1cccs1,63*,-1,-5,-43
COc1ccc(CNC(=O)C[C@H]2C[C@H](C(=O)N3CCCCC3)[C@@]3(C)c4[nH]c5cc(CCC(=O)N(C)C)ccc5c4CCN3C2=O)cc1OC,11,16*,7,2
CCCCN1C(C)=CC(=C2C(=O)c3ccccc3C2=O)C=C1C,38*,-10,-1,8
Cc1ccccc1NC(=O)Cc1nc(COC(=O)c2cccc(O)c2)cs1,42*,1,-3,-2
Clc1ccsc1-c1csc(-c2cccnc2)n1,42*,-2,-3,1
c1ccc(-n2cnc3cc(NCc4ccco4)ccc32)cc1,8,-7,3,5
N#C/C(=C\C=C\c1ccccc1)c1nc(-c2ccc3c(c2)OCO3)cs1,47*,-4,-5,-12
COc1ccccc1NC(=O)c1ccc(S(=O)(=O)N(C)c2ccccc2)cc1,-8,1,-9,4
Cc1c(N=C/C=C2/N(C)c3ccccc3C2(C)C)c(=O)n(-c2ccccc2)n1C,39*!,5,-2,0
Cc1ccc(CNC(=O)CNC(=O)c2ccc(C(C)(C)C)cc2)n1C,16,4,-4,1
N/C(=N\OC(=O)c1ccc(Cl)cc1Cl)c1cccnc1,54*,1,-1,-2
CCOCCn1c(COc2ccccc2)nc2ccccc21,40*,1,0,9
Cc1cccc(Nc2nc(-c3cccs3)cs2)n1,36*,2,1,-13
COC(=O)N1C[C@H](OC(=O)c2ccc(-c3ccccc3)cc2)[C@H]2C[C@@H]1c1ccccc1O2,x,-2,-1,x
COc1ccc(-c2cc(=O)oc3cc(OCC(=O)N(C)C)ccc23)cc1,37*,-4,-5,-8
COc1cccc(CNC(=O)[C@@H](C)N2C(=O)N3CCc4c([nH]c5ccc(OC)cc45)C3(C)C2=O)c1 (stereo not given in full),4,3,-7,4
Cc1ccc(SCCNC(=O)CN2C(=O)c3ccccc3S2(=O)=O)cc1,37*,-1,6,3
CCOc1ccc(NS(=O)(=O)c2cc(NC(=O)c3ccc(C)cc3)ccc2Cl)cc1,6,-3,-10,-19
C=CCSc1nnc(-c2ccc(Cl)cc2Cl)o1,86*,-1,5,x
Cc1nnc(-c2cccc(Br)c2)c2cn(-c3cccc(Br)c3)nc12,36*,4,5,7
CC(C)C[C@H](NC1(C(=O)NC2CCCCC2)CCN(C)CC1)C(=O)NCC(c1ccccc1)c1ccccc1,x,6,4,x
CCc1sc(N(C(=O)Cc2ccccc2)c2cccc(F)c2)nc1-c1ccc(C)cc1,44*,-3,-10,-1
c1ccc(-c2nnc(CN3CCN(C(c4ccccc4)c4ccccc4)CC3)o2)cc1,-9,-2,3,-5
SMILES,SKN-1 inh,DDE Tn6 FP inh,DDE Tn7 FP inh,MT1-MMP act inh
CCC1(c2ccccc2)NC(=O)N(CC(=O)Nc2ccc3c(c2)CCC3)C1=O (stereo not given),3,-4,-1,8
Cc1ccc(N/C=C/C(=O)c2cccs2)cc1C,39*,12,-3,-1
CC1(Cc2cccc(F)c2)C(=O)Nc2ccc(-c3cccnc3)cc21 (stereo not given),14,1,4,-11
CC(C)Cn1c(=O)c(CCC(=O)Nc2ccc(N3CCOCC3)cc2)nc2cc(Cl)ccc21,-6,-3,0,-5
Cc1ccc(CNC(=O)c2c(-c3ccccc3Cl)noc2C)cc1,-3,-4,0,-1
CCn1c(C)c(C)c2cc(C(=O)N3CCN(c4ccccc4)CC3)ccc21,46*,-3,-4,11
c1cncc(-c2csc(-c3cccnc3)n2)c1,4,-8,-8,0
C[C@@H]1CN([C@@H](C)CN(C)C)C(=O)c2cc(NC(=O)Nc3ccccc3)ccc2O[C@@H](C)CCCCO[C@H]1CN(C)S(=O)(=O)c1ccc(F)cc1,x,-4,-3,x

# From PubChem BioAssay
